Measured values gathered from unrelated publications.
Protocols differ between the studies behind these lines.
Target: Serine/threonine-protein kinase PAK 6 (PAK6, Homo sapiens, UniProt Q9NQU5)

O=C(NCCCN1CCOCC1)c1ccc(Nc2ncc(Cl)c(-c3ccc(Cl)s3)n2)cc1 — remaining binding (binding, competition with immobilised ligand; 1 µM): 74%
CN(C)C(=O)Cn1cc(-c2nc(C3(c4ccc(-c5cnc(N)nc5)cc4)CC3)no2)cn1 — remaining binding (cell-free assay, competition with immobilised ligand; 1 µM): 100%
O=C(c1ccc(Nc2nccc(-c3cc4ccccc4s3)n2)cc1)N1CCC(N2CCCC2)CC1 — remaining binding (binding, competition with immobilised ligand; 1 µM): 100%
Cc1cnn2ncc(-c3ccnc(N(C)C)n3)c2c1 — remaining binding (binding; 1 µM): 93%
c1ccc(N2CCN(Cc3nc4ccccc4[nH]3)CC2)nc1 — remaining binding (cell-free assay, competition with immobilised ligand; 1 µM): 100%
CC1CCCN1c1nccc(-c2cnn3ncccc23)n1 (stereo not drawn) — remaining binding (binding; 1 µM): 100%
c1cncc(-c2cccc(Nc3nccc(NC4CCCCC4)n3)c2)c1 — remaining binding (binding, competition with immobilised ligand; 10 µM): 60%
COc1ncc2cc3ccccc3nc2c1C#N — remaining binding (cell-free assay, competition with immobilised ligand; 5 µM): 94%
N#CC1(c2ccccn2)CCN(Cc2cc(C(=O)N3CCCC3)c(=O)n3ccccc23)CC1 — remaining binding (cell-free assay, competition with immobilised ligand; 1 µM): 100%
C[C@@H](c1ccc(-n2cnc3c(N)ncnc32)cc1)N1CCc2nn(C)c(Cc3ccccc3)c2C1=O — remaining binding (binding, competition with immobilised ligand; 0.1 µM): 96%
Cc1cnc(Nc2ccc(C(=O)N3CCC(N4CCCC4)CC3)cc2)nc1-c1cc2ccccc2s1 — remaining binding (binding, competition with immobilised ligand; 1 µM): 63%
CN(C(=O)c1ccccc1)c1cc(N(C)c2ccc3c(c2)CCc2ccc(C(=O)NCCN4CCOCC4)cc2C3=O)ccc1F — remaining binding (cell-free assay, competition with immobilised ligand; 1 µM): 100%
COc1ccnn2ncc(-c3ccnc(N(C)C)n3)c12 — remaining binding (binding; 1 µM): 97%
COc1cnc(Nc2cccc(S(N)(=O)=O)c2)nc1N1CCN(c2ccccc2)CC1 — remaining binding (binding, competition with immobilised ligand; 1 µM): 100%
C[C@@H]1CCN(c2nccc(-c3cnn4ncccc34)n2)C1 — remaining binding (binding; 1 µM): 87%
CS(=O)(=O)N1CCCC(NC(=O)[C@H](CCC2CCCCC2)NC(=O)c2ccc(CNC(=O)c3cnc4ccccn34)cc2)C1 (stereo partly drawn) — remaining binding (cell-free assay, competition with immobilised ligand; 0.1 µM): 100%
CN(c1nccc(-c2cnn3ncccc23)n1)C1CC1 — remaining binding (binding; 1 µM): 100%
CNC(=O)Nc1ccc2c(c1)CC[C@@]21OC(=O)N(CC(=O)N(Cc2ccc(F)cc2)[C@@H](C)C(F)(F)F)C1=O — remaining binding (cell-free assay, competition with immobilised ligand; 1 µM): 91%
O=C(Nc1c[nH]nc1C(=O)NC1CCNCC1)c1cc(F)cc(F)c1 — remaining binding (binding, competition with immobilised ligand; 1 µM): 100%
F[C@@H]1CCN(c2nccc(-c3cnn4ncccc34)n2)C1 — remaining binding (binding; 1 µM): 100%
Nc1ncc2c(n1)-c1c([nH]c3ccc(C#CC4CC4)cc13)CCCC2 — remaining binding (binding, competition with immobilised ligand; 1 µM): 94%
